Data as given in ChEMBL document CHEMBL1687776, “Origin and molecular evolution of the determinant of methicillin resistance in staphylococci” (2010).
Values after ≈ are worked out from the molar mass of the structure shown.

System: Staphylococcus vitulinus
Experiment: Antibacterial activity against methicillin-resistant mecA-positive Staphylococcus vitulinus SVMP06 by agar dilution method
Format: functional
Conditions: Mammaliicoccus vitulinus
In short: (§1)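 MIC by agar dilution on Mueller-Hinton agar per CLSI guidance; resistance judged against CLSI breakpoints. Strains were animal or food isolates (type strains for S. sciuri subspecies), typed by hsp60 and/or sodA sequencing; mecA homologue carriage checked by PCR with degenerate primers. Agents tested: oxacillin, ampicillin, ceftizoxime, ceftriaxone, cefoxitin.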

Compound | MIC
Cc1onc(-c2ccccc2)c1C(=O)N[C@@H]1C(=O)N2[C@@H]1SC(C)(C)[C@@H]2C(=O)O [OXACILLIN] | 0.5 µg/mL (≈ 1.25 µM)

System: Staphylococcus fleurettii
Experiment: Antibacterial activity against methicillin-resistant mecA-positive Staphylococcus fleurettii SFMP07 by agar dilution method
Format: functional
Conditions: Mammaliicoccus fleurettii
In short: as §1

Compound | MIC
Cc1onc(-c2ccccc2)c1C(=O)N[C@@H]1C(=O)N2[C@@H]1SC(C)(C)[C@@H]2C(=O)O [OXACILLIN] | 8 µg/mL (≈ 19.9 µM)

System: Staphylococcus fleurettii
Experiment: Antibacterial activity against methicillin-resistant mecA-positive Staphylococcus fleurettii SFMP02 by agar dilution method
Format: functional
Conditions: Mammaliicoccus fleurettii
In short: as §1

Compound | MIC
Cc1onc(-c2ccccc2)c1C(=O)N[C@@H]1C(=O)N2[C@@H]1SC(C)(C)[C@@H]2C(=O)O [OXACILLIN] | 8 µg/mL (≈ 19.9 µM)

System: Staphylococcus vitulinus
Experiment: Antibacterial activity against mecA-negative Staphylococcus vitulinus SVMN08 by agar dilution method
Format: functional
Conditions: Mammaliicoccus vitulinus
In short: (§2)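 MIC by agar dilution on Mueller-Hinton agar following CLSI guidelines. Resistance was assigned using CLSI breakpoints. Agents tested were oxacillin, ampicillin, ceftizoxime, ceftriaxone and cefoxitin. Strains were from animal or food sources and identified by hsp60 and/or sodA sequencing. mecA absence was assessed by PCR with degenerate primers for mecA and its homologues.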

Compound | MIC
Cc1onc(-c2ccccc2)c1C(=O)N[C@@H]1C(=O)N2[C@@H]1SC(C)(C)[C@@H]2C(=O)O [OXACILLIN] | 0.5 µg/mL (≈ 1.25 µM)

System: Staphylococcus fleurettii
Experiment: Antibacterial activity against methicillin-resistant mecA-positive Staphylococcus fleurettii SFMP05 by agar dilution method
Format: functional
Conditions: Mammaliicoccus fleurettii
In short: as §1

Compound | MIC
Cc1onc(-c2ccccc2)c1C(=O)N[C@@H]1C(=O)N2[C@@H]1SC(C)(C)[C@@H]2C(=O)O [OXACILLIN] | 32 µg/mL (≈ 79.7 µM)

System: Staphylococcus vitulinus
Experiment: Antibacterial activity against methicillin-resistant mecA-positive Staphylococcus vitulinus SVMP02 by agar dilution method
Format: functional
Conditions: Mammaliicoccus vitulinus
In short: as §1

Compound | MIC
Cc1onc(-c2ccccc2)c1C(=O)N[C@@H]1C(=O)N2[C@@H]1SC(C)(C)[C@@H]2C(=O)O [OXACILLIN] | 0.5 µg/mL (≈ 1.25 µM)

System: Staphylococcus fleurettii
Experiment: Antibacterial activity against mecA-negative Staphylococcus fleurettii SFMN01 by agar dilution method
Format: functional
Conditions: Mammaliicoccus fleurettii
In short: as §2

Compound | MIC
Cc1onc(-c2ccccc2)c1C(=O)N[C@@H]1C(=O)N2[C@@H]1SC(C)(C)[C@@H]2C(=O)O [OXACILLIN] | 0.5 µg/mL (≈ 1.25 µM)

System: not listed separately
Experiment: Antibacterial activity against methicillin-resistant mecA-positive Staphylococcus sciuri subsp. sciuri ATCC 29062T by agar dilution method
Format: functional
Conditions: Mammaliicoccus sciuri
In short: as §1

Compound | MIC
Cc1onc(-c2ccccc2)c1C(=O)N[C@@H]1C(=O)N2[C@@H]1SC(C)(C)[C@@H]2C(=O)O [OXACILLIN] | 0.5 µg/mL (≈ 1.25 µM)

System: Staphylococcus vitulinus
Experiment: Antibacterial activity against mecA-negative Staphylococcus vitulinus SVMN04 by agar dilution method
Format: functional
Conditions: Mammaliicoccus vitulinus
In short: as §1

Compound | MIC
Cc1onc(-c2ccccc2)c1C(=O)N[C@@H]1C(=O)N2[C@@H]1SC(C)(C)[C@@H]2C(=O)O [OXACILLIN] | 0.5 µg/mL (≈ 1.25 µM)

System: Staphylococcus vitulinus
Experiment: Antibacterial activity against mecA-negative Staphylococcus vitulinus SVMN12 by agar dilution method
Format: functional
Conditions: Mammaliicoccus vitulinus
In short: as §1

Compound | MIC
Cc1onc(-c2ccccc2)c1C(=O)N[C@@H]1C(=O)N2[C@@H]1SC(C)(C)[C@@H]2C(=O)O [OXACILLIN] | 0.5 µg/mL (≈ 1.25 µM)

System: Staphylococcus vitulinus
Experiment: Antibacterial activity against mecA-negative Staphylococcus vitulinus SVMN09 by agar dilution method
Format: functional
Conditions: Mammaliicoccus vitulinus
In short: as §1

Compound | MIC
Cc1onc(-c2ccccc2)c1C(=O)N[C@@H]1C(=O)N2[C@@H]1SC(C)(C)[C@@H]2C(=O)O [OXACILLIN] | 0.5 µg/mL (≈ 1.25 µM)

System: Staphylococcus fleurettii
Experiment: Antibacterial activity against methicillin-resistant mecA-positive Staphylococcus fleurettii SFMP08 by agar dilution method
Format: functional
Conditions: Mammaliicoccus fleurettii
In short: as §1

Compound | MIC
Cc1onc(-c2ccccc2)c1C(=O)N[C@@H]1C(=O)N2[C@@H]1SC(C)(C)[C@@H]2C(=O)O [OXACILLIN] | 64 µg/mL (≈ 159 µM)

System: Staphylococcus vitulinus
Experiment: Antibacterial activity against mecA-negative Staphylococcus vitulinus SVMN06 by agar dilution method
Format: functional
Conditions: Mammaliicoccus vitulinus
In short: as §1

Compound | MIC
Cc1onc(-c2ccccc2)c1C(=O)N[C@@H]1C(=O)N2[C@@H]1SC(C)(C)[C@@H]2C(=O)O [OXACILLIN] | 0.5 µg/mL (≈ 1.25 µM)

System: Staphylococcus fleurettii
Experiment: Antibacterial activity against methicillin-resistant mecA-positive Staphylococcus fleurettii SFMP06 by agar dilution method
Format: functional
Conditions: Mammaliicoccus fleurettii
In short: as §1

Compound | MIC
Cc1onc(-c2ccccc2)c1C(=O)N[C@@H]1C(=O)N2[C@@H]1SC(C)(C)[C@@H]2C(=O)O [OXACILLIN] | 64 µg/mL (≈ 159 µM)

System: Staphylococcus vitulinus
Experiment: Antibacterial activity against mecA-negative Staphylococcus vitulinus SVMN11 by agar dilution method
Format: functional
Conditions: Mammaliicoccus vitulinus
In short: as §1

Compound | MIC
Cc1onc(-c2ccccc2)c1C(=O)N[C@@H]1C(=O)N2[C@@H]1SC(C)(C)[C@@H]2C(=O)O [OXACILLIN] | 0.5 µg/mL (≈ 1.25 µM)

System: Staphylococcus fleurettii
Experiment: Antibacterial activity against methicillin-resistant mecA-positive Staphylococcus fleurettii SFMP01(CCUG 43834T) by agar dilution method
Format: functional
Conditions: Mammaliicoccus fleurettii
In short: as §1

Compound | MIC
Cc1onc(-c2ccccc2)c1C(=O)N[C@@H]1C(=O)N2[C@@H]1SC(C)(C)[C@@H]2C(=O)O [OXACILLIN] | 64 µg/mL (≈ 159 µM)

System: not listed separately
Experiment: Antibacterial activity against methicillin-resistant mecA-positive Staphylococcus sciuri subsp. rodentium ATCC 700061T by agar dilution method
Format: functional
Conditions: Mammaliicoccus sciuri
In short: as §1

Compound | MIC
Cc1onc(-c2ccccc2)c1C(=O)N[C@@H]1C(=O)N2[C@@H]1SC(C)(C)[C@@H]2C(=O)O [OXACILLIN] | 0.5 µg/mL (≈ 1.25 µM)
